Screens: PubChem, Sanford-Burnham Center for Chemical Genomics
Only a sample is shown.
Apaf1 activ = human Apaf-1 activation; O14727; Apaf-1 apoptosome caspase-3 activation, DEVD-Rh110 fluorescence; stronger effect = lower value; activity change, negative = activation, % at 20 µM; 330,000 compounds, 0.31% hits; AID 489031;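 active = activity change at or below -40% at 20 µM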
Target sequence (O14727 whole entry, looked up): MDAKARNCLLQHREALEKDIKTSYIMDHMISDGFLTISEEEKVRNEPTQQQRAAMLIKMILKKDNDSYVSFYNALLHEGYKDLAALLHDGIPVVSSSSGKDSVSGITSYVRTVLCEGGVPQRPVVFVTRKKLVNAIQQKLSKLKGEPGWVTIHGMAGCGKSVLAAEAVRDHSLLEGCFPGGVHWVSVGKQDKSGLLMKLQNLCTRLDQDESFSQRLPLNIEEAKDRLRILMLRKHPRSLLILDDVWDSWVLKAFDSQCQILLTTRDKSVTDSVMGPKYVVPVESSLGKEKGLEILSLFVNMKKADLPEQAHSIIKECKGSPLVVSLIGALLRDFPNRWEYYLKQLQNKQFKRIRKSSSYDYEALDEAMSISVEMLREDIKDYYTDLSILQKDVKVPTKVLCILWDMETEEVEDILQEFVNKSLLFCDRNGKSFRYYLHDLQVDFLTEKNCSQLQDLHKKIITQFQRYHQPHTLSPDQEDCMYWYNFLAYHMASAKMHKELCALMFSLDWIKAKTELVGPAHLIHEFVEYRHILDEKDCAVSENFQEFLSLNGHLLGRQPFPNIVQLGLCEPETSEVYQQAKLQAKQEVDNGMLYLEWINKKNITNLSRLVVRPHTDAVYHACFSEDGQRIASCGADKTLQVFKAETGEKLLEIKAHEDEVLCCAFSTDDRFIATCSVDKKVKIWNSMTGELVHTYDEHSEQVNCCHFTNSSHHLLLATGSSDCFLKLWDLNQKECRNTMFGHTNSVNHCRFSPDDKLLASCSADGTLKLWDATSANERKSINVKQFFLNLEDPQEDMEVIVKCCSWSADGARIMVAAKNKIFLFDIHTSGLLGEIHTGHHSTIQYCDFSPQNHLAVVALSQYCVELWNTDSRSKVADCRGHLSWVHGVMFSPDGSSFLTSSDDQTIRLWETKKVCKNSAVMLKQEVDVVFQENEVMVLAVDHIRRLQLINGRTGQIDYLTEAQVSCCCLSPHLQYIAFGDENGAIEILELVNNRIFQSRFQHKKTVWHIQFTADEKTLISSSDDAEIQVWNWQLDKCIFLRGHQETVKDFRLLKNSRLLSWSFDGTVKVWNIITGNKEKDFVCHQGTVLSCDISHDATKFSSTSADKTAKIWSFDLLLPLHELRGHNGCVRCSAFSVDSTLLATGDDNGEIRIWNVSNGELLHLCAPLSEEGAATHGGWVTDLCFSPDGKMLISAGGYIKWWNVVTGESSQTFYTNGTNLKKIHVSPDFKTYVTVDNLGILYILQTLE
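Material: reconstituted apoptosome of Apaf-1, cytochrome c, caspase-9, procaspase-3; times: 30 min preincubation, 50 min reaction, room temperature; measured by: fluorescence, 540 nm emission, 480 nm excitation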
Rh110 act interf = interferes with Rh110 fluorescence, flagging false Apaf-1 activators; 980 tested, under 10 active; AID 504616; fluorescence interference (activity change), % at 20 µM, hits read low; shares compounds with Apaf1 activ; Rh110 fluorescence interference, quenched caspase reaction, Ex480/Em540;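 active = mean activity change at or below -40% when tested at 20 µM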
Apaf-1 act conf2 = Apaf-1 (human) activation, single-dose confirmed. shares compounds with Apaf1 activ. reconstituted apoptosome caspase-3 activity, DEVD-Rh110 fluorescence; stronger effect = lower value. activity change, negative = activation, % at 20 µM. AID 504617. 980 compounds, 5% hits;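 active = mean activity change at or below -40%, meaning activation of 40% or more, at 20 µM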
Apaf1 act interf = Apaf-1 activator counter-screen fluorescence artifact; EC50, µM; AID 588592; fluorescence interference counterscreen, Apaf-1 activator assay; 55 tested, under 10 active; shares compounds with Apaf1 activ; call rule not given here
* = called active by the depositor; x = no result given.

SMILES	Apaf1 activ	Rh110 act interf	Apaf-1 act conf2	others
NC1=NC[C@H](CC2CCCCC2)N1CCc1cc(C(F)(F)F)cc(C(F)(F)F)c1	74	x	x
COc1ccc(OC)c2c1cc(C(=O)N[C@H](C(=O)N1CCC[C@H]1C(=O)O)C(C)C)n2C	52	x	x
Oc1ccccc1/C=N/Nc1cc(N2CCCC2)nc(N2CCCC2)n1	98	x	x
Cn1c(=O)c2c(nc(CN3CCc4ccccc4C3)n2Cc2cccc(Cl)c2)n(C)c1=O	51	x	x
NC1=Nc2cccc3cccc1c23	67	x	x
Cc1nc2ccc(Cl)cc2c(-c2ccccc2Cl)c1CC(=O)O	-42*	-5	17
COc1ccc(-n2nc3ccc(N)cc3n2)cc1Cl	95	x	x
COc1ccc(NC(=S)Nc2cccc3ccccc23)cc1OC	83	x	x
c1ccc(C(c2nnnn2C2CCCCC2)N2CCc3ccccc3C2)nc1 (centres undefined)	64	x	x
C=C(C)C(=O)Nc1cccc(C2=NOC3(C2)C[C@@H](C(N)=O)N(C(=O)/C=C/CC)C3)c1 (some centres undefined)	-205*	-3	-114*	Apaf1 act interf=>100
CCN1CCN(C2=C(NS(=O)(=O)c3ccc(Br)cc3)C(=O)c3ccccc3C2=O)CC1	88	x	x
CCOC(=O)c1[nH]c(COC(=O)c2ccccc2NC(=O)c2ccco2)c(C(=O)OCC)c1C	-383*	9	11
O=C(CNC(=O)c1ccc(Br)cc1)c1ccc(Br)cc1	-463*	-6	13
CC(C)(C)OC(=O)NCCCCCNC(=O)c1nc[nH]c1C(=O)NCCCCCNC(=O)OC(C)(C)C	-50*	8	-2
Cc1oc2c(c1C(=O)N1CCC(C)CC1)C(=O)c1ccccc1C2=O	42	x	x
CCN(CC)CCNC(=O)c1ccc(NC(=O)C2CC(=O)N(CCc3ccc(OC)c(OC)c3)C2)cc1 (centres undefined)	47	x	x
CCOc1ccccc1NC(=O)c1ccc(Cl)c(NC(=O)CC(c2ccccc2)c2ccccc2)c1	-55*	6	14
COC(=O)c1cccc(-c2ccc(C(c3c(C)[nH][nH]c3=O)c3c(C)[nH][nH]c3=O)o2)c1	81	x	x
C[C@@H]1CN([C@H](C)CO)C(=O)Cc2cc(NS(=O)(=O)c3ccc(Cl)cc3)ccc2O[C@H]1CN(C)Cc1ccc(C(F)(F)F)cc1	41	x	x
CCN(C(=O)c1coc(=O)c(Br)c1)c1ccc2c(c1)OCO2	59	x	x
Nc1ccc(C(=O)N/N=C/c2cccc(Oc3ccccc3)c2)cc1	-64*	-4	14
Cc1ccc(S(=O)(=O)/N=C2\C=C(Nc3ccc(O)cc3)C(=O)c3ccccc32)cc1	96	x	x
O=C(N/N=C\C=C\c1ccc([N+](=O)[O-])o1)c1cccs1	49	x	x
O=C(c1ccc(Cl)c(S(=O)(=O)N2CCCCCC2)c1)N1CCCC(C(F)(F)F)C1 (centres undefined)	60	x	x
O=C(NCC(c1ccco1)N1CCCC1)c1cccc(S(=O)(=O)Nc2ccc(Br)cc2)c1 (centres undefined)	59	x	x
SMILES	Apaf1 activ	Rh110 act interf	Apaf-1 act conf2	others
COc1ccc(C(=O)Nc2ccccc2C(=O)NC(Cc2ccc(O)cc2)C(=O)NNC(=O)c2ccccc2Cl)cc1 (centres undefined)	-48*	3	16
CCC(=O)Nc1ccccc1C(=O)N1CCCC1	-44*	-8	5
C=C(C)Cn1c(NCCOC)nc2c1c(=O)[nH]c(=O)n2C	-40*	1	4
Cc1cccn2c(=O)c3cc(C(=O)NC4CCCCC4)c(=N)n(Cc4ccccc4)c3nc12	57	x	x
N#Cc1nc(-c2ccco2)oc1N1CCc2ccccc2C1	52	x	x
CCN1CCN(Cc2ccc(NC(=O)c3cc(NC(=O)c4cc5cccc(OC)c5o4)cc(OC)c3)cc2C(F)(F)F)CC1	63	x	x
CN(C)S(=O)(=O)c1cccc(NC(=O)COC(=O)/C=C/c2ccco2)c1	95	x	x
COc1ccc(-c2cc(=O)n(CCC#N)[nH]2)cc1	94	x	x
CCN(CC(=O)Nc1ccccc1C(F)(F)F)C(=O)c1ccccc1SCC(=O)N1CCCC1	43	x	x
CC1(C(=O)Nc2cccc3ccccc23)CC1(Br)Br (centres undefined)	56	x	x
COc1ccc(OC)c(S(=O)(=O)Oc2ccc(N)c3ccccc23)c1	69	x	x
CN(C)c1cccc2cccc(N(C)C)c12	89	x	x
CC[C@H](C)Cc1cn([C@@H](CCCN=C(NC(=O)OC(C)(C)C)NC(=O)OC(C)(C)C)C(=O)NCCCCCCCCCCC(=O)N2CCN(C(=O)OC(C)(C)C)CC2)nn1	57	x	x
CCCCCCCCCC[N+](C)(C)CC/C=C1/c2ccccc2Sc2ccc(Cl)cc21	81	x	x
Cc1ccnc2c1ccc1c(C)ccnc12	44	x	x
CCN1/C(=C/C=C/c2oc3ccc4ccccc4c3[n+]2CC)Oc2ccc3ccccc3c21	76	x	x
COc1cc(OC)c(OC)cc1/C=N/N(C)c1ccccc1	-78*	55	18
COc1ccc2ccccc2c1C1CC(=O)N2CN(Cc3ccco3)CSC2=C1C#N (centres undefined)	52	x	x
CNS(=O)(=O)Cc1ccc2[nH]cc(CCN(C)C)c2c1	1	x	x
CCN(C(=S)Nc1cccnc1)c1cccc2ccccc12	85	x	x
O=[N+]([O-])c1ccc(O)c(C=Nc2cccc3ccccc23)c1	88	x	x
NC(=O)CC1Nc2cccc3cccc(c23)NC1=O (centres undefined)	98	x	x
CC(=O)[C@@]1(O)CCC2C3C=CC4=CC(=O)CC[C@]4(C)C3CC[C@@]21C (some centres undefined)	-287*	9	11
CCC1CCCCN1C(=O)COc1ccc(N(C)S(=O)(=O)c2ccc(C)cc2)cc1 (centres undefined)	51	x	x
COC(=O)c1ccccc1NC1=C/C(=N\S(=O)(=O)c2ccc(C(=O)O)cc2)c2ccccc2C1=O	95	x	x
SMILES	Apaf1 activ	Rh110 act interf	Apaf-1 act conf2	others
Nc1cccc2cnccc12	67	x	x
Cc1noc(C)c1COc1ccccc1C(=O)N1CCN(c2cccc(Cl)c2)CC1	52	x	x
COC(=O)c1ccc2c(=O)n(CCCCCC(=O)N3CCN(c4ccccc4)CC3)c(=O)[nH]c2c1	47	x	x
Cc1cc(/C=C2\SC(=O)N(C)C2=O)c(C)n1-c1ccc(O)cc1	71	x	x
CC1CCCC(NC(=O)COC(=O)CCC(=O)c2cccs2)C1C (centres undefined)	-273*	0	12
CNC(=S)NNC(=O)c1sccc1OCc1cccc(C(F)(F)F)c1	-190*	12	7
CCN(c1ccccc1)S(=O)(=O)c1ccc(Cl)c(NC(=O)CN2CCN(C)CC2)c1	52	x	x
Cc1ccc(C(=O)NC(=S)NNC(=O)c2cccc([N+](=O)[O-])c2)cc1	-116*	11	20
O=c1[nH]c(CN2CCc3ccccc3C2)nc2ccccc12	65	x	x
COc1cccc(NC(=O)C(Sc2nnc(Nc3ccccc3C)s2)c2ccccc2)c1 (centres undefined)	-276*	16	6
CCS(=O)(=O)NCCc1csc(C)n1	-484*	8	12
OC(CNc1ccccc1)COc1ccc(OCC(O)CNc2ccccc2)cc1 (centres undefined)	-141*	3	5
